Experiment [1] deals with ACHN. Nature of the experiment: Growth inhibition of human ACHN cells assessed as cell growth at 10^-5 M after 48 hrs by sulforhodamine B assay relative to control. The experiment is classed as functional. The settings on record: read-out: Activity. A digest of the protocol:
(§1)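 NCI-60 single-dose screen at 10^-5 M. Cells grown in RPMI 1640 with 5% FBS and 2 mM L-glutamine, plated at 5,000–40,000 cells/well according to doubling time, and preincubated 24 h at 37°C, 5% CO2. Compound dissolved in DMSO and added. Exposure 48 h. Adherent cells fixed with cold TCA (10% final), suspension cells with 16% final TCA. Read-out is 0.4% SRB staining, dye solubilised in 10 mM Tris, absorbance at 515 nm. Percent growth is calculated against the time-zero plate and untreated control.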
(Sulforhodamine B stains cellular protein and so reports cell mass.)

Experiment [2] concerns A498. Nature of the experiment: Growth inhibition of human A498 cells assessed as cell growth at 10^-5 M after 48 hrs by sulforhodamine B assay relative to control. Format: functional. The settings on record: A498, 48 h, read-out: Activity. In a few lines:
as §1

Experiment [3] concerns SK-OV-3. Nature of the experiment: Growth inhibition of human SKOV3 cells assessed as cell growth at 10^-5 M after 48 hrs by sulforhodamine B assay relative to control. Format: functional. As to conditions: SK-OV-3, 48 h, read-out: Activity. A digest of the protocol: as §1
Experiment [4] is described as follows: Growth inhibition of human NCI-ADR-RES cells assessed as cell growth at 10^-5 M after 48 hrs by sulforhodamine B assay relative to control. Format: functional. The settings on record: read-out: Activity. In a few lines:
as §1

For experiment [5], the system named is OVCAR-8. Nature of the experiment: Growth inhibition of human OVCAR8 cells assessed as cell growth at 10^-5 M after 48 hrs by sulforhodamine B assay relative to control. The experiment is classed as functional. The settings on record: OVCAR-8, 48 h, read-out: Activity. A digest of the protocol:
as §1

The test system of experiment [6] is OVCAR-5. Description: Growth inhibition of human OVCAR5 cells assessed as cell growth at 10^-5 M after 48 hrs by sulforhodamine B assay relative to control. Format: functional. As to conditions: OVCAR-5, 48 h, read-out: Activity. A digest of the protocol: as §1
For experiment [7], the system named is SK-MEL-2. Description: Growth inhibition of human SK-MEL-2 cells assessed as cell growth at 10^-5 M after 48 hrs by sulforhodamine B assay relative to control. The settings on record: SK-MEL-2, 48 h, read-out: Activity. The experiment is classed as functional. A digest of the protocol:
as §1

Experiment [8] relates to Malme-3M. Nature of the experiment: Growth inhibition of human MALME-3M cells assessed as cell growth at 10^-5 M after 48 hrs by sulforhodamine B assay relative to control. The experiment is classed as functional. The settings on record: read-out: Activity. A digest of the protocol:
as §1

Experiment [9] deals with SNB-75. Description: Growth inhibition of human SNB75 cells assessed as cell growth at 10^-5 M after 48 hrs by sulforhodamine B assay relative to control. Format: functional. The settings on record: SNB-75, 48 h, read-out: Activity. A digest of the protocol: as §1
The subject of experiment [10] is SF-539. Nature of the experiment: Growth inhibition of human SF539 cells assessed as cell growth at 10^-5 M after 48 hrs by sulforhodamine B assay relative to control. Format: functional. As to conditions: SF-539, 48 h, read-out: Activity. A digest of the protocol:
as §1

Experiment [11] deals with SF-295. Nature of the experiment: Growth inhibition of human SF295 cells assessed as cell growth at 10^-5 M after 48 hrs by sulforhodamine B assay relative to control. The experiment is classed as functional. The settings on record: SF-295, 48 h, read-out: Activity. In a few lines:
as §1

Experiment [12] in a line: Growth inhibition of human HCC2998 cells assessed as cell growth at 10^-5 M after 48 hrs by sulforhodamine B assay relative to control. Format: functional. As to conditions: HCC 2998, 48 h, read-out: Activity. A digest of the protocol: as §1
Experiment [13] relates to HOP-62. Nature of the experiment: Growth inhibition of human HOP62 cells assessed as cell growth at 10^-5 M after 48 hrs by sulforhodamine B assay relative to control. The experiment is classed as functional. The settings on record: HOP-62, 48 h, read-out: Activity. In a few lines:
as §1

Experiment [14] concerns the target T1, Vitamin D3 receptor (Homo sapiens, UniProt P11473).
T1 sequence (P11473 whole entry): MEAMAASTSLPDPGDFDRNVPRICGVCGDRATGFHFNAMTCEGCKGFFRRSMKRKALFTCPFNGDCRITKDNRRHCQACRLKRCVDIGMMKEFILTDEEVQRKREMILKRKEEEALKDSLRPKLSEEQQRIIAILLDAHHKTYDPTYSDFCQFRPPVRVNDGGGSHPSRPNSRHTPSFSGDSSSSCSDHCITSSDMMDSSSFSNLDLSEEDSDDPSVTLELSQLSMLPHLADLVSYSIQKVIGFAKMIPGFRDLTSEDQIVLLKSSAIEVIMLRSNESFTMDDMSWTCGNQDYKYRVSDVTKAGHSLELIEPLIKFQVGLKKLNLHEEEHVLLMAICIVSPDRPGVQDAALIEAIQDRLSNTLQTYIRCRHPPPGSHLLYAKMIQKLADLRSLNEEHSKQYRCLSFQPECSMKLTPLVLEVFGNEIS
Description: Inhibition of human vitamin D3 receptor.

In experiment [15] the test system is HL-60(TB). Nature of the experiment: Growth inhibition of human HL-60(TB) cells assessed as cell growth at 10^-5 M after 48 hrs by sulforhodamine B assay relative to control. As to conditions: HL-60, 48 h, read-out: Activity. The experiment is classed as functional. In a few lines:
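NCI-60 one-dose screen at 10^-5 M. Cells were grown in RPMI 1640 with 5% FBS and 2 mM L-glutamine and plated at 5,000–40,000 cells/well. They were preincubated 24 h at 37°C under 5% CO2, then exposed for 48 h. Suspension cells were fixed with 80% TCA (16% final) and stained with 0.4% SRB, read at 515 nm. Percent growth is versus untreated control, corrected for time-zero.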

In experiment [16] the test system is BT-549. Description: Growth inhibition of human BT549 cells assessed as cell growth at 10^-5 M after 48 hrs by sulforhodamine B assay relative to control. As to conditions: BT-549, 48 h, read-out: Activity. Format: functional. A digest of the protocol:
as §1

In general, Ki refers to a measure of affinity in units of concentration, obtained from inhibition or displacement. Higher therefore signals lower affinity. On to `Cc1ccc(-c2csc(=N)n2CC(=O)N2CCOCC2)cc1`, for which the growth at 10 µM came out at 97.5% in [1]; 95.1% in [2]; 114% in experiment [3]; 94.4% in [4]; 108% in [5]; 102% in [6]. In addition, the growth at 10 µM was 111% in experiment [7]; 131% in experiment [8]; 90.6% in experiment [9]; 100% in [10]; 83.6% in experiment [11]; 98.9% in experiment [12]. Besides, the growth at 10 µM in experiment [13] came to 112%; in [15], 93.2%; in experiment [16], 99.3%. Further, in experiment [14], the affinity, expressed as Ki, was 13.7 µM.
`CN1CCN(C(=O)Cn2c(-c3ccccc3)csc2=N)CC1`: the growth at 10 µM in [1] amounted to 81.2%; in [2], 92.6%; in [3], 89.2%; in [4], 92.6%; in experiment [5], 92.9%; in experiment [6] it was 110%. The growth at 10 µM came out at 118% in experiment [7]; 89.1% in experiment [8]; 56.5% in experiment [9]; 98.7% in experiment [10]; 65.9% in [11]; 101% in experiment [12]. Further, the figures for the growth at 10 µM in [13], in experiment [15] and in [16] were 88.9%, 100% and 92.6%, respectively. Besides, affinity in experiment [14] was put at a Ki of 28.3 µM.

The values above are taken from ChEMBL document CHEMBL2434944, “Novel acetamidothiazole derivatives: synthesis and in vitro anticancer evaluation” (Eur J Med Chem, 2013).
